{"source": "ChEMBL document CHEMBL2176921", "about": "“Nitazoxanide Disrupts Membrane Potential and Intrabacterial pH Homeostasis of Mycobacterium tuberculosis” (ACS Med Chem Lett, 2011)", "key": {"[1]": {"tested_on": "Mycobacterium tuberculosis", "test": "Antitubercular activity against Mycobacterium tuberculosis H37Rv assessed as disruption of membrane potential at 0.4 ug/ml after 20 mins at pH 7.4 by DiOC2-based spectrofluorimetric analysis", "assay_type": "functional, organism-based", "in_short": "(§1)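 H37Rv grown to mid-log (OD580 ~0.6), resuspended to OD580 ~1.0 in 7H9 with 0.2% glycerol, 0.2% dextrose, 0.085% NaCl, 0.02% Tyloxapol at set pH (7.4, 5.5, 4.5; 5.5 also with 0.5 mM NaNO2). Compound added at 0.002–20 μg/mL final, then 15 μM DiOC2 for 20 min at room temperature, washed. Controls: CCCP 5 μM, rifampicin 0.4 μg/mL, DMSO. Red (488/610)/green (488/530) fluorescence ratio; triplicates, two experiments.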"}, "[2]": {"tested_on": "Mycobacterium tuberculosis", "test": "Antitubercular activity against Mycobacterium tuberculosis H37Rv assessed as disruption of membrane potential at 5 uM after 20 mins at pH 7.4 by DiOC2-based spectrofluorimetric analysis", "assay_type": "functional, organism-based", "in_short": "as §1"}, "[3]": {"tested_on": "Mycobacterium tuberculosis", "test": "Antitubercular activity against Mycobacterium tuberculosis H37Rv expressing pH sensitive ratiometric GFP assessed as reduction of intrabacterial pH at 0.002 to 20 ug/ml after 16 hrs at pH 7.5 by spectrofluorimetric analysis", "assay_type": "functional, organism-based", "in_short": "(§2)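 H37Rv carrying pH-sensitive ratiometric GFP plasmid, grown to mid-log (OD580 ~0.6), diluted to OD580 ~0.3 in 7H9 at pH 7.5, 6.5 or 5.5, with or without 0.5 mM NaNO2. Compound or DMSO exposure 16 h. Fluorescence at excitation 395/emission 510 and excitation 475/emission 510; intrabacterial pH inferred from the ratio of the two readings.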"}, "[4]": {"tested_on": "Mycobacterium tuberculosis", "test": "Antitubercular activity against Mycobacterium tuberculosis H37Rv assessed as disruption of membrane potential at 0.002 to 20 ug/ml after 20 mins at pH 5.5 by DiOC2-based spectrofluorimetric analysis", "assay_type": "functional, organism-based", "in_short": "as §1"}, "[5]": {"tested_on": "Mycobacterium tuberculosis", "test": "Antitubercular activity against Mycobacterium tuberculosis H37Rv assessed as disruption of membrane potential after 20 mins at pH 7.4 by DiOC2-based spectrofluorimetric analysis", "assay_type": "functional, organism-based", "in_short": "as §1"}, "[6]": {"tested_on": "Mycobacterium tuberculosis", "test": "Antitubercular activity against Mycobacterium tuberculosis H37Rv assessed as disruption of membrane potential at 0.002 to 20 ug/ml after 20 mins at pH 4.5 by DiOC2-based spectrofluorimetric analysis", "assay_type": "functional, organism-based", "in_short": "as §1"}, "[7]": {"tested_on": "Mycobacterium tuberculosis", "test": "Antitubercular activity against Mycobacterium tuberculosis H37Rv expressing pH sensitive ratiometric GFP assessed as reduction of intrabacterial pH after 16 hrs at pH 7.5 by spectrofluorimetric analysis", "assay_type": "functional, organism-based", "in_short": "as §2"}, "[8]": {"tested_on": "Mycobacterium tuberculosis", "test": "Antitubercular activity against Mycobacterium tuberculosis H37Rv", "assay_type": "functional"}, "[9]": {"tested_on": "Mycobacterium tuberculosis H37Rv", "test": "Drug uptake in Mycobacterium tuberculosis H37Rv at 1 to 10 fold MIC after 16 hrs by LC/MS analysis", "assay_type": "ADME, organism-based", "details": "in vivo"}, "[10]": {"tested_on": "Mycobacterium tuberculosis H37Rv", "test": "Drug metabolism in Mycobacterium tuberculosis H37Rv assessed as tizoxanide formation at 1 to 10 fold MIC after 16 hrs by LC/MS analysis", "assay_type": "ADME, organism-based", "details": "in vivo"}, "[11]": {"tested_on": "Mycobacterium tuberculosis H37Rv", "test": "Drug metabolism in Mycobacterium tuberculosis H37Rv assessed as [13C]acetylation at 1 to 10 fold MIC after 16 hrs by LC/MS analysis", "assay_type": "ADME, organism-based", "details": "in vivo"}}, "note": "The source made the active and inactive calls. The calls are words filed in the database; no cut-off is given here.", "data": [{"smiles": "CO[C@H]1/C=C/O[C@@]2(C)Oc3c(C)c(O)c4c(O)c(c(/C=N/N5CCN(C)CC5)c(O)c4c3C2=O)NC(=O)/C(C)=C\\C=C\\[C@H](C)[C@H](O)[C@@H](C)[C@@H](O)[C@@H](C)[C@H](OC(C)=O)[C@@H]1C", "values": [{"measurement": "Activity", "setting": "[1]", "result": "inactive"}]}, {"smiles": "N#CC(C#N)=NNc1cccc(Cl)c1", "values": [{"measurement": "Activity", "setting": "[2]", "result": "Active"}]}, {"smiles": "O=C(Nc1ccc([N+](=O)[O-])cc1Cl)c1cc(Cl)ccc1O", "values": [{"measurement": "Activity", "setting": "[3]", "result": "Active"}, {"measurement": "Activity", "setting": "[4]", "result": "Active"}, {"measurement": "Activity", "setting": "[5]", "result": "Dose-dependent effect"}, {"measurement": "Activity", "setting": "[6]", "result": "inactive"}]}, {"smiles": "CC(=O)Oc1ccccc1C(=O)Nc1ncc([N+](=O)[O-])s1", "note": "[NITAZOXANIDE]", "values": [{"measurement": "Activity", "setting": "[7]", "result": "Dose-dependent effect"}, {"measurement": "Activity", "setting": "[4]", "result": "Active"}, {"measurement": "Activity", "setting": "[5]", "result": "Dose-dependent effect"}, {"measurement": "Activity", "setting": "[6]", "result": "inactive"}, {"measurement": "MIC", "setting": "[8]", "result": 1, "unit": "µg/mL"}, {"measurement": "Drug uptake", "setting": "[9]", "result": "Active"}, {"measurement": "Drug metabolism", "setting": "[10]", "result": "Active"}]}, {"smiles": "O=C(Nc1ncc([N+](=O)[O-])s1)c1ccccc1O", "note": "[TIZOXANIDE]", "values": [{"measurement": "Drug metabolism", "setting": "[11]", "result": "Not Active"}]}]}
